# Screening results (PubChem BioAssay)
# PLK1 PBD inh: blocks phosphopeptide binding to human Plk1 polo box domain | actives 0.13% (n = 97,000) | Plk1 PBD phosphopeptide binding, fluorescence polarization | AID 693 | inhibition, %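 (tested at about 20 µM)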 | P53350; in the data active = inhibition above about 34%, passing the limit was not always enough
# Cav3 T inh: inhibitors of human Cav3.2 T-type calcium channel. O95180. Cav3.2-expressing cells, Fluo-4 calcium fluorescence FDSS; hits give low values. B-score at 10 µM. actives 4% (n = 100,000). AID 449739;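 active = single-dose well whose peak fluorescence ratio is a statistical outlier from its plate by either plate-standardised score or position-corrected B-score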
# EphB4 ephrin blk: blocks human EphB4 binding to ephrin-B2; AID 720; inhibition, % at 7 µM; EphB4 LBD / TNYL-RAW-Alexa532 peptide, fluorescence polarization; actives 0.15% (n = 97,000);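 active = inhibition above the screen-wide mean inhibition plus 3 SD, cut at about 15% in these data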;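 also: 0% = DMSO wells and 100% = excess unlabeled TNYL-RAW peptide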
# FAK inh: FAK (human) kinase inhibition; biochemical FAK kinase activity assay; inhibition, %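 (tested at 7 µM)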; actives 0.84% (n = 97,000); AID 727; in the data active = inhibition above about 19%;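 also: 0% = DMSO and 100% = reference compound high control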
# PLK1 inh: inhibitors of human PLK1 kinase; P53350; recombinant PLK1 kinase, TR-FRET peptide phosphorylation; AID 619; actives 0.53% (n = 97,000); inhibition, % at 10 µM;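 active = inhibition of 50% or more in the single-concentration screen; inactive = inhibition below 50%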;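 also: 0% = DMSO max control and 100% = H-89 dihydrochloride min control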
# Rev-RRE block: HIV Rev-RRE protein-RNA interaction inhibition; P05866; actives 0.79% (n = 97,000); inhibition, % at 8 µM; Rev peptide-RRE RNA binding, FRET; AID 704;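 active = inhibition above the screen-wide mean plus 3 SD, cut at about 35% in these data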;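 also: 0% = median DMSO wells and 100% = median Neomycin B control wells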
#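 Material: labelled RRE RNA duplex and labelled Rev peptide / Buffer or medium: HEPES pH 7.5 salt buffer with EDTA / Compound dosing: single point, 8 µM final nominal compound concentration / Benchmarks: DMSO low control, neomycin B high control / Timing: 5 min preincubation and 15 min binding, 25 °C / Technique: FRET fluorescence readout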
# Active calls of the source: *; / = not tested or not shown; [ ] = remark or other dose. A selection: hits, their analogues and other compounds. The true share with any hit is near 5.3%.
SMILES,PLK1 PBD inh,Cav3 T inh,EphB4 ephrin blk,FAK inh,PLK1 inh,Rev-RRE block
COCCn1c(C)cc(C(=O)CSc2nnc3scc(-c4ccc(Cl)cc4)n23)c1C,24,/,-4,-3,-8,3
CCN(CC)S(=O)(=O)c1ccc(-c2nnc(SCc3nnc(-c4ccc(C)cc4)o3)o2)cc1,6,0.63,-7,-1,-12,8
COc1cc(NC(=O)COC(=O)c2nc3nc(C)cc(C)n3n2)cc(OC)c1,5,-0.12,1,10,-5,6
CCCCN(C(=O)CSc1nnc(Nc2ccc(C)c(C)c2)s1)c1c(N)n(Cc2ccccc2)c(=O)[nH]c1=O,-4,-5.3*,0,1,-12,10
CSc1nsc(SCC(=O)N2CCN(c3ccccc3)CC2)n1,18,-1.5,1,-1,-24,6
O=C1C2C3C=CC(C4CC34)C2C(=O)N1/N=C/c1ccc(-c2ccc(F)cc2[N+](=O)[O-])o1 (centres undefined),-11,1.1,1,-1,-32,42*
CCCCCc1nc2c(C#N)c(-c3ccc(Cl)cc3)ccn2n1,-2,-1.2,-2,0,-8,10
CS(=O)(=O)N(CC(=O)N1CCN(c2ccccc2)CC1)c1cc(C(F)(F)F)ccc1Cl,-21,-4.3*,0,-1,-5,8
CCN(CCCNC(=O)CNC(=O)Cn1cnc2ccccc2c1=O)c1cccc(C)c1,/,-3.9*,/,/,/,/
Cc1nc(CS(=O)(=O)c2ccccc2)cc(Sc2ccccc2Cl)n1,-31,/,1,3,-9,2
COCCCNC(=O)C(C#N)c1nc2ccccc2nc1N1CCCC1 (centres undefined),-4,-5.6*,-1,-3,-16,12
CCOC(=O)c1ccc(NC(=O)NC2CC3CCC(C2)N3Cc2nnnn2Cc2ccco2)cc1 (centres undefined),9,-6.1*,4,4,-6,10
CC(=O)C1C(c2ccc(F)c(F)c2)NC(=O)NC1(O)C(F)(F)F (centres undefined),-19,-2,1,0,-7,5
CCCOc1ccc(NC(=O)CC2C(=O)N(C)C(=S)N2Cc2cccs2)cc1 (centres undefined),-8,-3.9*,-8,-3,-5,7
O=C(CCn1c(=O)oc2ccccc21)N1CCN(c2ccccc2Cl)CC1,-16,-4*,-3,-1,-7,14
CCCNC(=O)c1c(N)n(-c2ccc3c(c2)OCO3)c2nc3ccccc3nc12,2,-1.5,-3,-5,-16,7
N#CC(C(=O)NCc1ccccc1)c1nc2ccccc2nc1N1CCCC1 (centres undefined),10,-6*,1,10,-3,62*
Cc1c(-c2ccccc2)sc(N)c1C(=O)N1CCOCC1,35,0.35,1,-5,1,-2
CCCN(S(=O)(=O)c1ccc(OCC)cc1)S(=O)(=O)c1cccs1,0,0.27,2,0,-6,21
CCOC(=O)C1=C(C)N=c2s/c(=C/c3ccco3)c(=O)n2C1c1cccc(OC)c1 (centres undefined),-4,-2.4,1,-1,-8,15
CCOC(=O)N1CCN(C(=O)CSCC(=O)Nc2nc(-c3ccccc3)cs2)CC1,-11,-2.7,-8,0,-8,5
CCC(C)(C)NC(=O)C(c1ccco1)N(C(=O)c1csnn1)c1cccc(F)c1 (centres undefined),16,0.51,17*,11,-11,7
COC1CCCCC1NS(=O)(=O)c1ccc(Cl)cc1 (centres undefined),-5,/,-6,-2,68*,3
CCc1cccc(NC(=O)CCc2nc(-c3cccs3)no2)c1,-15,-7.1*,-2,-1,-6,4
COc1ccccc1C(c1nnnn1CCc1ccccc1)N1CCN(c2ccccc2)CC1 (centres undefined),-19,-5.9*,-8,-4,-8,6
SMILES,PLK1 PBD inh,Cav3 T inh,EphB4 ephrin blk,FAK inh,PLK1 inh,Rev-RRE block
CCN(CC)S(=O)(=O)c1cccc(NC(=O)C2SC(=Nc3ccc(C)cc3C)C(C(=O)NC(C)COC)=C2N)c1 (centres undefined),5,-8.6*,2,-1,-4,2
O=C(NC(Cc1ccc(F)cc1)C(=O)O)c1ccccc1 (centres undefined),6,-1.9,1,0,-11,4
Oc1ccccc1NCC(O)Cn1ccc2ccccc21 (centres undefined),-6,-1.8,-2,2,0,63*
Cc1ccc2nc(SCC(=O)N3CCOCC3)[nH]c2c1,-11,0.15,1,-1,-4,6
O=C(CSC1=NCCS1)Nc1ccc(S(=O)(=O)N2CCCCCC2)cc1,-13,-4.4*,2,-9,-6,16
CN1CCN(C(=O)c2ccc3c(=O)n(CCc4ccccc4)c(=S)[nH]c3c2)CC1,9,/,2,1,-10,3
CCOC(=O)NC(CC(=O)O)c1ccc(OCC)cc1 (centres undefined),7,1.5,-3,2,-7,11
O=C1C2C3C=CC(C4CC34)C2C(=O)N1/N=C/c1ccc(-c2ccc(Cl)cc2[N+](=O)[O-])o1 (centres undefined),-7,-1,-2,2,-8,15
Oc1cc2c(cc1O)C1c3ccc(O)c(O)c3OCC1(O)C2 (centres undefined),/,0.51,/,/,/,/
CCN(CCNC(=O)C1CCN(Cc2nc(-c3cccc(Cl)c3)oc2C)CC1)c1ccccc1,23,-6.9*,5,2,-9,-1
O=C(c1ccccc1)c1ccc(OCCn2cnc3ccccc3c2=O)cc1,-4,-0.00047,2,2,-4,8
O=C(c1cccc(Cl)c1)N1CCN(C(=O)c2ccccc2F)CC1,-28,1.5,-2,1,-7,2
CCOc1ccc(OC(=O)NC(c2ccccc2)C(Cl)(Cl)Cl)cc1 (centres undefined),-23,-3.5*,1,1,-12,5
COc1ccc(-n2c(=O)c3c4c(sc3n3c(C)nnc23)CC(C)CC4)cc1 (centres undefined),-10,/,1,1,-11,8
COc1ccc(-n2c(COc3ccccc3)nnc2SCC(N)=O)cc1,1,0.52,5,-4,-5,-1
Cc1ccc(C)c(S(=O)(=O)Nc2ccccc2C(=O)Nc2ccccc2N2CCOCC2)c1,-20,-4.9*,1,-3,-17,9
Cc1csc(NC(=O)Cc2coc3cc(C)c(C(C)C)cc23)n1,-5,-6.1*,9,1,-4,25
COc1ccccc1S(=O)(=O)Cc1ccc(C(=O)NCCN(C)C)o1,-12,0.08,10,-4,-11,2
Clc1ccc(OCCSCc2nc3ccccc3[nH]2)cc1,15,-8.3*,-3,3,-5,15
CC1=NOC(=O)/C1=C/c1ccc(N(C)C)cc1,-14,-1.2,-2,-3,-63,86*
CCOC(=O)C1=C(CSc2nc(-c3ccncc3)ccc2C#N)OC(N)=C(C#N)C1c1ccc(OC)cc1 (centres undefined),-26,-4.3,-1,2,2,28
